Activity data for 61 compounds are collected here from ChEMBL document CHEMBL1821687, “Discovery, synthesis, and biological evaluation of novel SMN protein modulators” (J Med Chem, 2011).

Activity calls are given as the source filed them. No cut-off for these calls is given here.

For assay [1], the target named is Survival motor neuron protein (Homo sapiens) (UniProt Q16637). Briefly: Activation of SMN expressed in HEK293 cells assessed as concentration required to reach 50% of maximum luciferase signal by SMN2-promotor driven luciferase reporter gene assay. It counts as cell-based. The procedure, abridged: (§1)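 HEK-293 cells stably carrying the SMN2 reporter construct, kept in DMEM with 10% FCS, glutamax, pyruvate, pen/strep and 200 µg/mL hygromycin, and assayed without hygromycin. 2,000 cells/well were plated and adhered overnight at 37 °C, 5% CO2. Compounds were added as a 7-point titration, 50 µM to 25 nM final, in 0.46% DMSO, for 30–36 h. OneGlo luminescence was normalized to 4.5 mM sodium butyrate (100%) and DMSO (0%).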
(In general: In a reporter assay the amount or activity of a reporter protein is the signal.)

The target is the same in assay [2]. Briefly: Activation of SMN expressed in HEK293 cells assessed as rate of induction by SMN2-promotor driven luciferase reporter gene assay relative to basal level. It counts as cell-based. The arrangement: concentration or dose not given beside the values. The procedure, abridged: as §1

Chain of Survival motor neuron protein (Homo sapiens) (Q16637 whole entry): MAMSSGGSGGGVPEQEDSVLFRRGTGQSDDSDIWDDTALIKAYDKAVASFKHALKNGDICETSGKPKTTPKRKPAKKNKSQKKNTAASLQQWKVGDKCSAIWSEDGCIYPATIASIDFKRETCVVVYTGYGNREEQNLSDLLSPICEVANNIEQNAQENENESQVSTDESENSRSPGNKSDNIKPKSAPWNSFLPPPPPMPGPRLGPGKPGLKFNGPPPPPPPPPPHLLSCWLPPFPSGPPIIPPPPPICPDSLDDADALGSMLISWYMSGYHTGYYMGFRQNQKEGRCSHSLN

As for `CN(C)c1cccc(-c2nc(N3CCC(C(N)=O)CC3)ncc2F)c1`, the figures for the Activity in assay [1] and in assay [2] were 0.387 µM and 373%, respectively.

For the compound `Cn1ccc2cc(-c3csc(N4CCC(C(N)=O)CC4)n3)ccc21`, the Activity in assay [1] stood at 7.72 µM; in assay [2] it was 534%.

On to `NC(=O)C1CCN(c2nccc(-c3ccc4c(c3)OCCCO4)n2)CC1`, for which the Activity in assay [1] came to 1.54 µM; in assay [2] it was 234%.

For the compound `CS(=O)(=O)c1ccc(-c2csc(N3CCC(C(N)=O)CC3)n2)cc1`, the result in assay [1] was inactive.

As to `CCOC(=O)C1CCN(c2nc(-c3ccc(Br)cc3)cs2)CC1`, the Activity in assay [1] worked out at 7.72 µM; in assay [2], 550%.

As to `NC(=O)C1CCN(c2nc(-c3ccc([N+](=O)[O-])cc3)cs2)CC1`, the Activity in assay [1] was 15.4 µM; in assay [2], 254%.

Take `CC(C)COc1ccc(-c2csc(N3CCC(C(N)=O)CC3)n2)cc1`: the Activity was found to be 3.07 µM in assay [1] and 54% in assay [2].

Turning to `Brc1ccc(-c2csc(N3CCC(c4nnn[nH]4)CC3)n2)cc1`, the Activity is 12.2 µM in assay [1] and 67% in assay [2].

As for `NC(=O)C1CCN(c2nccc(Cl)n2)CC1`, the outcome in assay [1] was inactive.

With `CC(=O)Nc1ccc(-c2csc(N3CCC(C(N)=O)CC3)n2)cc1`, the outcome in assay [1] was inactive.

As for `NC(=O)C1CCN(c2nc(-c3ccc(F)cc3)cs2)CC1`, the Activity is 3.87 µM in assay [1] and 288% in assay [2].

Turning to `c1c[nH]c(C2CCN(c3ncc(-c4ccc5c(c4)OCCCO5)s3)CC2)n1`, the Activity in assay [1] is 2.44 µM; in assay [2], 129%.

Take `COc1cc(OC)cc(-c2csc(N3CCC(C(N)=O)CC3)n2)c1`: the Activity in assay [1] turned out to be 7.72 µM; in assay [2], 45%.

Consider `NC(=O)C1CCN(c2nc(-c3cc4ccccc4o3)cs2)CC1`, for which the Activity in assay [1] amounted to 15.4 µM.

With `CC(=O)c1ccc(-c2csc(N3CCC(C(N)=O)CC3)n2)cc1`, the figures for the Activity in assay [1] and in assay [2] were 12.2 µM and 130%, respectively.

Consider `CN(C)c1cccc(-c2cnc(N3CCC(c4ncc[nH]4)CC3)s2)c1`, for which the Activity in assay [1] came to 7.72 µM; in assay [2], 188%.

Consider `NC(=O)C1CCN(c2nc(-c3cccnc3)cs2)CC1`, for which the outcome in assay [1] was inactive.

In the case of `CC(C)Oc1cccc(-c2csc(N3CCC(C(N)=O)CC3)n2)c1`, the Activity came to 0.77 µM in assay [1] and 605% in assay [2].

Turning to `CC(=O)c1cccc(-c2csc(N3CCC(C(N)=O)CC3)n2)c1`, the results for the Activity in assay [1] and in assay [2] were 3.87 µM and 356%, respectively.

For the compound `Brc1ccc(-c2csc(N3CCNCC3)n2)cc1`, the results for the Activity in assay [1] and in assay [2] were 24.4 µM and -97%, respectively.

In the case of `CC(=O)C1CCN(c2ncc(-c3ccc4c(c3)OCCCO4)s2)CC1`, in assay [1], the outcome was inactive.

With `Cc1noc(C)c1-c1csc(N2CCC(C(N)=O)CC2)n1`, the result in assay [1] was inactive.

On to `NC(=O)C1CCN(c2cc(-c3ccc4c(c3)OCCCO4)ncn2)CC1`, for which the Activity was 7.72 µM in assay [1] and 211% in assay [2].

For the compound `COc1ccc(-c2csc(N3CCC(C(N)=O)CC3)n2)cc1`, the Activity in assay [1] amounted to 7.72 µM; in assay [2], 209%.

As for `NC(=O)C1CCN(c2ncc(Br)s2)CC1`, the result in assay [1] was inactive.

On to `O=C(C1CCN(c2nc(-c3ccc(Br)cc3)cs2)CC1)N1CCOCC1`, for which the Activity in assay [1] is 30.8 µM; in assay [2], 77%.

`CNC(=O)C1CCN(c2nc(-c3ccc(Br)cc3)cs2)CC1`: the results for the Activity in assay [1] and in assay [2] were 7.72 µM and 101%, respectively.

As for `CN(C)c1cccc(-c2cc(N3CCC(C(N)=O)CC3)ncn2)c1`, the Activity came out at 3.87 µM in assay [1] and 81% in assay [2].

As for `Cc1ccc(-c2nnc(N3CCC(C(N)=O)CC3)s2)cc1`, the results for the Activity in assay [1] and in assay [2] were 0.244 µM and 54%, respectively.

As for `NC(=O)C1CCN(c2nc(-c3ccc(N)cc3)cs2)CC1`, the result in assay [1] was inactive.

For the compound `NC(=O)C1CCN(c2nc(-c3ccccc3)cs2)CC1`, the Activity in assay [1] is 7.72 µM; in assay [2], 167%.

In the case of `CC(C)Oc1ccc(-c2csc(N3CCC(C(N)=O)CC3)n2)cc1`, the Activity in assay [1] was 3.87 µM; in assay [2], 178%.

For `Cc1cnc(N2CCC(C(N)=O)CC2)nc1-c1cccc(N(C)C)c1`, the result in assay [1] was inactive.

Take `NC(=O)C1CCN(c2nc(-c3ccccc3C(F)(F)F)cs2)CC1`: in assay [1], the outcome was inactive.

For `N#Cc1cccc(-c2csc(N3CCC(C(N)=O)CC3)n2)c1`, the result in assay [1] was inactive.

For the compound `O=S(=O)(c1ccccc1)N1CCN(c2nc(-c3ccc(Br)cc3)cs2)CC1`, in assay [1], the result was inactive.

With `N#Cc1ccccc1-c1csc(N2CCC(C(N)=O)CC2)n1`, the result in assay [1] was inactive.

With `NC(=O)C1CCN(c2nc(-c3cccc(N)c3)cs2)CC1`, the result in assay [1] was inactive.

As to `CS(=O)(=O)c1ccccc1-c1csc(N2CCC(C(N)=O)CC2)n1`, the outcome in assay [1] was inactive.

Take `NC(=O)C1CCN(c2nc(-c3ccc(OCc4ccccc4)cc3)cs2)CC1`: the result in assay [1] was inactive.

`CC(C)(C)OC(=O)NC1CCN(c2nc(-c3ccc(Br)cc3)cs2)CC1`: the outcome in assay [1] was inactive.

As for `NC(=O)C1CCN(c2nc(-c3ccccc3-c3ccccc3)cs2)CC1`, the outcome in assay [1] was inactive.

In the case of `NC(=O)C1CCN(c2ncc(Br)cn2)CC1`, the outcome in assay [1] was inactive.

In the case of `Brc1ccc(-c2csc(N3CCOCC3)n2)cc1`, the result in assay [1] was inactive.

In the case of `O=C(c1ccccc1)N1CCN(c2nc(-c3ccc(Br)cc3)cs2)CC1`, in assay [1], the result was inactive.

As for `NC(=O)C1CCN(c2nc(-c3cccc(C(F)(F)F)c3)cs2)CC1`, the Activity in assay [1] came to 3.87 µM.

As to `O=C(C1CCN(c2nc(-c3ccc(Br)cc3)cs2)CC1)N1CCNCC1`, in assay [1], the result was inactive.

Consider `O=C(NCCCCc1ccccc1)C1CCN(c2nc(-c3ccc(Br)cc3)cs2)CC1`, for which the result in assay [1] was inactive.

As for `NC(=O)C1CCN(c2nc(-c3cccc4ccccc34)cs2)CC1`, the result in assay [1] was inactive.

On to `NC(=O)C1CCN(c2nc(-c3ccccc3Br)cs2)CC1`, for which the outcome in assay [1] was inactive.

`O=C(NCCCc1ccccc1)C1CCN(c2nc(-c3ccc(Br)cc3)cs2)CC1`: the result in assay [1] was inactive.

With `CN(C)c1ccccc1-c1csc(N2CCC(C(N)=O)CC2)n1`, in assay [1], the outcome was inactive.

For the compound `NC(=O)C1CCN(c2nnc(-c3ccc(Br)cc3)s2)CC1`, the result in assay [1] was inactive.

As for `COc1ccccc1-c1csc(N2CCC(C(N)=O)CC2)n1`, the outcome in assay [1] was inactive.

Take `CC(C(=O)O)c1ccc(N2Cc3ccccc3C2=O)cc1` (centres undefined): in assay [1], the Activity is above 1 µM.

Turning to `CS(=O)(=O)c1cccc(-c2csc(N3CCC(C(N)=O)CC3)n2)c1`, in assay [1], the result was inactive.

As for `NC(=O)C1CCN(c2nc(-c3ccccc3[N+](=O)[O-])cs2)CC1`, the result in assay [1] was inactive.

As for `O=C(NCc1ccccc1)C1CCN(c2nc(-c3ccc(Br)cc3)cs2)CC1`, in assay [1], the result was inactive.

On to `NC(=O)C1CCN(c2nc(-c3ccc(N4CCCCC4)nc3)cs2)CC1`, for which the Activity in assay [1] was determined as 6.13 µM.

Regarding `O=C(c1ccco1)N1CCN(c2nc(-c3ccc(Br)cc3)cs2)CC1`, the result in assay [1] was inactive.

Regarding `CS(=O)(=O)N1CCN(c2nc(-c3ccc(Br)cc3)cs2)CC1`, the outcome in assay [1] was inactive.
